Calls of active or inactive are those of the source. The rule behind the calls is not given here.
Key:
[1] = Neurotoxicity in Sprague-Dawley rat at 30 mg/kg, po measured after 1 hr by rotarod test; assay type: toxicity, organism-based; details: in vivo
How it was run: (§1)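 Rat neurotoxicity after i.p. or p.o. dosing was scored as animals impaired / animals tested at each time point. For p.o. dosing, TD50 was obtained by probit analysis.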

[2] = Neurotoxicity in Sprague-Dawley rat at 30 mg/kg, po measured after 0.5 hrs by rotarod test; assay type: toxicity, organism-based; details: in vivo; how it was run: as §1
[3] = Neurotoxicity in Sprague-Dawley rat at 30 mg/kg, po measured after 4 hrs by rotarod test; assay type: toxicity, organism-based; details: in vivo; how it was run: as §1
[4] = Neurotoxicity in CF-1 mouse at 300 mg/kg, ip measured after 0.5 hrs by rotarod test; assay type: toxicity, organism-based; details: in vivo
How it was run: (§2)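 Mice dosed i.p. were placed on a 1 in. knurled rod turning at 6 rpm. Toxicity was scored as failure to keep balance for at least 1 min, i.e. falling off three or more times. Results are reported as animals showing toxicity / animals tested at each time point.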

Mus musculus [5] = assay: Anticonvulsant activity in CF-1 mouse model of subcutaneous pentylenetetrazole-induced seizure assessed as reduction in convulsions at 30 mg/kg, ip measured at 0.5 hrs post dose; assay type: functional, organism-based
How it was run: (§3)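 Mice dosed i.p., then given pentylenetetrazole 85 mg/kg in 0.9% NaCl s.c. into the posterior midline of the neck. Seizures watched for at least 30 min. Scored as protected / tested at 0.5 and 4 h.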

Mus musculus [6] = assay: Anticonvulsant activity in CF-1 mouse model of maximal electroshock-induced seizure assessed as suppression of tonic hind limb extension at 300 mg/kg, ip measured at 4 hrs post dose; assay type: functional, organism-based
How it was run: (§4)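 Mice dosed i.p. and given maximal electroshock at 50 mA. Read-out is protection, reported as number protected / number tested at 0.25, 0.5, 1 and 4 h after dosing.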

Mus musculus [7] = assay: Anticonvulsant activity in CF-1 mouse model of subcutaneous pentylenetetrazole-induced seizure assessed as reduction in convulsions at 30 mg/kg, ip measured at 4 hrs post dose; assay type: functional, organism-based; how it was run: as §3
Mus musculus [8] = assay: Anticonvulsant activity in CF-1 mouse model of subcutaneous pentylenetetrazole-induced seizure assessed as reduction in convulsions at 300 mg/kg, ip measured at 0.5 hrs post dose; assay type: functional, organism-based; how it was run: as §3
[9] = Neurotoxicity in CF-1 mouse at 30 mg/kg, ip measured after 0.5 hrs by rotarod test; assay type: toxicity, organism-based; details: in vivo; how it was run: as §2
[10] = Neurotoxicity in CF-1 mouse at 100 mg/kg, ip measured after 4 hrs by rotarod test; assay type: toxicity, organism-based; details: in vivo; how it was run: as §2
Mus musculus [11] = assay: Anticonvulsant activity in CF-1 mouse model of subcutaneous pentylenetetrazole-induced seizure assessed as reduction in convulsions at 300 mg/kg, ip measured at 4 hrs post dose; assay type: functional, organism-based; how it was run: as §3
Mus musculus [12] = assay: Anticonvulsant activity in CF-1 mouse model of maximal electroshock-induced seizure assessed as suppression of tonic hind limb extension at 30 mg/kg, ip measured at 0.5 hrs post dose; assay type: functional, organism-based; how it was run: as §4
Rattus norvegicus [13] = assay: Anticonvulsant activity in Sprague-Dawley rat model of maximal electroshock-induced seizure assessed as suppression of tonic hind limb extension at 30 mg/kg, po measured at 2 hrs post dose; assay type: functional, organism-based
How it was run: (§5)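 Rats given 30 mg/kg p.o. and tested by maximal electroshock at 150 mA. Scored as number protected / number tested (4 per group) at 0.25, 0.5, 1, 2 and 4 h after dosing.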

[14] = Neurotoxicity in Sprague-Dawley rat at 30 mg/kg, po measured after 2 hrs by rotarod test; assay type: toxicity, organism-based; details: in vivo; how it was run: as §1
Mus musculus [15] = assay: Anticonvulsant activity in CF-1 mouse model of maximal electroshock-induced seizure assessed as suppression of tonic hind limb extension at 100 mg/kg, ip measured at 0.5 hrs post dose; assay type: functional, organism-based; how it was run: as §4
[16] = Neurotoxicity in CF-1 mouse at 30 mg/kg, ip measured after 4 hrs by rotarod test; assay type: toxicity, organism-based; details: in vivo; how it was run: as §2
[17] = Neurotoxicity in CF-1 mouse at 100 mg/kg, ip measured after 1 hr by rotarod test; assay type: toxicity, organism-based; details: in vivo; how it was run: as §2
Rattus norvegicus [18] = assay: Anticonvulsant activity in Sprague-Dawley rat model of maximal electroshock-induced seizure assessed as suppression of tonic hind limb extension at 30 mg/kg, po measured at 0.25 hrs post dose; assay type: functional, organism-based; how it was run: as §5
Mus musculus [19] = assay: Anticonvulsant activity in CF-1 mouse model of maximal electroshock-induced seizure assessed as suppression of tonic hind limb extension at 300 mg/kg, ip measured at 0.5 hrs post dose; assay type: functional, organism-based; how it was run: as §4
[20] = Neurotoxicity in CF-1 mouse at 100 mg/kg, ip measured after 0.5 hrs by rotarod test; assay type: toxicity, organism-based; details: in vivo; how it was run: as §2
Mus musculus [21] = assay: Anticonvulsant activity in CF-1 mouse model of subcutaneous pentylenetetrazole-induced seizure assessed as reduction in convulsions at 100 mg/kg, ip measured at 0.5 hrs post dose; assay type: functional, organism-based; how it was run: as §3
Mus musculus [22] = assay: Anticonvulsant activity in CF-1 mouse model of subcutaneous pentylenetetrazole-induced seizure assessed as reduction in convulsions at 100 mg/kg, ip measured at 4 hrs post dose; assay type: functional, organism-based; how it was run: as §3
Rattus norvegicus [23] = assay: Anticonvulsant activity in Sprague-Dawley rat model of maximal electroshock-induced seizure assessed as suppression of tonic hind limb extension at 30 mg/kg, po measured at 0.5 hrs post dose; assay type: functional, organism-based; how it was run: as §5
Mus musculus [24] = assay: Anticonvulsant activity in CF-1 mouse model of maximal electroshock-induced seizure assessed as suppression of tonic hind limb extension at 30 mg/kg, ip measured at 4 hrs post dose; assay type: functional, organism-based; how it was run: as §4
[25] = Neurotoxicity in Sprague-Dawley rat at 30 mg/kg, po measured after 0.25 hrs by rotarod test; assay type: toxicity, organism-based; details: in vivo; how it was run: as §1
Mus musculus [26] = assay: Anticonvulsant activity in CF-1 mouse model of maximal electroshock-induced seizure assessed as suppression of tonic hind limb extension at 100 mg/kg, ip measured at 1 hr post dose; assay type: functional, organism-based; how it was run: as §4
Mus musculus [27] = assay: Anticonvulsant activity in CF-1 mouse model of maximal electroshock-induced seizure assessed as suppression of tonic hind limb extension at 100 mg/kg, ip measured at 4 hrs post dose; assay type: functional, organism-based; how it was run: as §4
Rattus norvegicus [28] = assay: Anticonvulsant activity in Sprague-Dawley rat model of maximal electroshock-induced seizure assessed as suppression of tonic hind limb extension at 30 mg/kg, po measured at 1 hr post dose; assay type: functional, organism-based; how it was run: as §5
[29] = Neurotoxicity in CF-1 mouse at 300 mg/kg, ip measured after 4 hrs by rotarod test; assay type: toxicity, organism-based; details: in vivo; how it was run: as §2
Mus musculus [30] = assay: Anticonvulsant activity in ip dosed CF-1 mouse model of subcutaneous pentylenetetrazole-induced seizure assessed as time required for reduction in convulsions; assay type: functional
How it was run: (§6)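 Mice given test compound i.p.; pentylenetetrazole 85 mg kg⁻¹ in 0.9% NaCl injected subcutaneously into posterior midline of neck. Seizures observed for at least 30 min. Protected = no fore and/or hind limb clonus, jaw chomping or vibrissae twitching (3 to 5 s). Screening doses 30, 100, 300 mg kg⁻¹; read at 0.25, 0.5, 1.0, 4.0 h; scored as protected/tested.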

Mus musculus [31] = assay: Anticonvulsant activity in ip dosed CF-1 mouse model of subcutaneous pentylenetetrazole-induced seizure assessed as reduction in convulsions; assay type: functional; how it was run: as §6
Mus musculus [32] = assay: Anticonvulsant activity in CF-1 mouse model of maximal electroshock-induced seizure assessed as suppression of tonic hind limb extension at 100 mg/kg, ip measured at 2 hrs post dose; assay type: functional, organism-based
Mus musculus [33] = assay: Anticonvulsant activity in CF-1 mouse assessed as protection against 44 mA current-induced seizure at 300 mg/kg, ip after 0.5 hrs by 6 Hz psychomotor test; assay type: functional, organism-based
How it was run: (§7)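 Mice dosed i.p. (30, 100, 300 mg/kg; one line at 120 mg/kg read at 15 min). Corneal stimulation at 6 Hz, 44 mA for 3 s from a constant-current device induces a psychomotor seizure with stunned posture, forelimb automatisms, clonus, vibrissae twitching and Straub tail. Scored as number of animals protected / number tested (4 per group) at 0.5 and 2 h.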

[34] = Neurotoxicity in CF-1 mouse at 100 mg/kg, ip measured after 2 hrs by rotarod test; assay type: toxicity, organism-based; details: in vivo; how it was run: as §2
[35] = Neurotoxicity in CF-1 mouse at 300 mg/kg, ip measured after 2 hrs by rotarod test; assay type: toxicity, organism-based; details: in vivo; how it was run: as §2
[36] = Neurotoxicity in CF-1 mouse at 30 mg/kg, ip measured after 2 hrs by rotarod test; assay type: toxicity, organism-based; details: in vivo; how it was run: as §2
Mus musculus [37] = assay: Anticonvulsant activity in CF-1 mouse assessed as protection against 44 mA current-induced seizure at 100 mg/kg, ip after 2 hrs by 6 Hz psychomotor test; assay type: functional, organism-based; how it was run: as §7
Mus musculus [38] = assay: Anticonvulsant activity in CF-1 mouse assessed as protection against 44 mA current-induced seizure at 30 mg/kg, ip after 2 hrs by 6 Hz psychomotor test; assay type: functional, organism-based; how it was run: as §7
Mus musculus [39] = assay: Anticonvulsant activity in CF-1 mouse assessed as protection against 44 mA current-induced seizure at 30 mg/kg, ip after 0.5 hrs by 6 Hz psychomotor test; assay type: functional, organism-based; how it was run: as §7
Mus musculus [40] = assay: Anticonvulsant activity in CF-1 mouse model of maximal electroshock-induced seizure assessed as suppression of tonic hind limb extension at 30 mg/kg, ip measured at 2 hrs post dose; assay type: functional, organism-based
Mus musculus [41] = assay: Anticonvulsant activity in CF-1 mouse assessed as protection against 44 mA current-induced seizure at 100 mg/kg, ip after 0.5 hrs by 6 Hz psychomotor test; assay type: functional, organism-based; how it was run: as §7

Cc1cccc(C)c1OCC(=O)NCC(C)O (stereo unspecified)
Activity [1]: Non-Toxic | Activity [2]: Non-Toxic | Activity [3]: Non-Toxic | Activity [4]: Toxic | Activity (Mus musculus [5]): inactive | Activity (Mus musculus [6]): inactive | Activity (Mus musculus [7]): inactive | Activity (Mus musculus [8]): inactive | Activity [9]: Non-Toxic | Activity [10]: Non-Toxic | Activity (Mus musculus [11]): inactive | Activity (Mus musculus [12]): inactive | Activity (Rattus norvegicus [13]): inactive | Activity [14]: Non-Toxic | Activity (Mus musculus [15]): inactive | Activity [16]: Non-Toxic | Activity [17]: Non-Toxic | Activity (Rattus norvegicus [18]): inactive | Activity (Mus musculus [19]): Active | Activity [20]: Non-Toxic | Activity (Mus musculus [21]): inactive | Activity (Mus musculus [22]): inactive | Activity (Rattus norvegicus [23]): inactive | Activity (Mus musculus [24]): inactive | Activity [25]: Non-Toxic | Activity (Mus musculus [26]): inactive | Activity (Mus musculus [27]): inactive | Activity (Rattus norvegicus [28]): inactive | Activity [29]: Non-Toxic

CC(=O)[C@H]1CC[C@H]2[C@@H]3CC[C@H]4C[C@H](O)CC[C@]4(C)[C@H]3CC[C@]12C [BREXANOLONE]
Time (Mus musculus [30]): 0.17 h | ED50 (Mus musculus [31]): 13.7 mg/kg

Cc1cccc(C)c1OCC(=O)N[C@H]1CC[C@H](OC(=O)COc2c(C)cccc2C)CC1
Activity [4]: Non-Toxic | Activity (Mus musculus [32]): inactive | Activity [9]: Non-Toxic | Activity (Mus musculus [33]): inactive | Activity (Mus musculus [12]): inactive | Activity [34]: Non-Toxic | Activity [35]: Non-Toxic | Activity (Mus musculus [19]): inactive | Activity [20]: Non-Toxic | Activity [36]: Non-Toxic | Activity (Mus musculus [37]): inactive | Activity (Mus musculus [38]): inactive | Activity (Mus musculus [39]): inactive | Activity (Mus musculus [40]): inactive | Activity (Mus musculus [41]): inactive
